Reference: ChEMBL document CHEMBL1944531, “In silico assay for assessing phospholipidosis potential of small druglike molecules: training, validation, and refinement using several data sets” (J Med Chem, 2012)

Tests used:
Parameters in all cases: species or system Bos taurus, Cornea
Settings in all cases: cattle, corneal fibroblast
[1] = Induction of phospholipidosis in bovine corneal fibroblasts assessed as lamellar inclusion bodies after 72 hrs by light microscopy
[2] = Induction of phospholipidosis in bovine corneal fibroblasts assessed as lamellar inclusion bodies at 20 uM after 72 hrs by light microscopy
Procedure, shortened: (§1)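 Primary bovine corneal fibroblasts from collagenase-treated explants, passage 2–8, grown in DMEM/10% FCS/L-glutamine/antibiotics at 37 °C, 5% CO2. Confluent cells exposed 72 h to compound at 2.5, 5.0, 7.5, 10.0, 12.5, 15.0 or 20 μM (DMSO 1% where used). Controls: medium, 1% DMSO, imipramine 10 μM, in duplicate. Cells were fixed in 1% glutaraldehyde, stained overnight with 1% tannic acid, and black intracytoplasmic inclusions scored qualitatively by light microscopy.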

[3] = Induction of phospholipidosis in bovine corneal fibroblasts assessed as lamellar inclusion bodies at 7.5 uM after 72 hrs by light microscopy; procedure, shortened: as §1
[4] = Induction of phospholipidosis in bovine corneal fibroblasts assessed as lamellar inclusion bodies at 2.5 to 20 uM after 72 hrs by light microscopy; procedure, shortened: as §1

Row | Compound | Activity [1] | other results
1 | CN(C(=O)C(C)(C)c1cc(C(F)(F)F)cc(C(F)(F)F)c1)c1cnc(NCCO)cc1-c1ccccc1Cl | Non-toxic | 
2 | CCN(CCO)CCCCOc1ccc2c(-c3ccc(Br)cc3)nsc2c1 | Toxic | 
3 | CC(C)CC(N(C)C)C1(c2ccc(Cl)cc2)CCC1.Cl (centres undefined) | Toxic | 
4 | Cc1c(Cl)ccc2c1N1[C@H](CNC[C@H]1C)C2 | Toxic | Activity [2]: Toxic
5 | CC(OCC1CC1)c1ccc2c(n1)N1[C@@H](CNC[C@H]1C)C2 (some centres undefined) | Toxic | Activity [3]: Toxic
6 | COc1cc(F)c(C(OC)C(=O)NCc2ccc(C(=N)N)cc2)c(F)c1.Cl (centres undefined) | Non-toxic | 
7 | CCO[C@@H](C)c1ccc2c(n1)N1[C@@H](CNC[C@H]1C)C2.Cl | Non-toxic | Activity [2]: Toxic
8 | COc1ccc(C2CCOCC2)c2sc(NC(=O)N(C)C3CCN(C)CC3)nc12 | Toxic | 
9 | CS(=O)(=O)O.Cc1cc(-c2cnccn2)nn1CCC(C)(C)NCC(=O)N1CCC[C@H]1C#N | Non-toxic | 
10 | CC(C)COc1ccc(S(C)(=O)=O)cc1C(=O)N1Cc2cnc(C(F)(F)F)cc2C1 | Non-toxic | 
11 | COc1cc(-c2nc(N)c(CN)c(-c3ccc(Cl)cc3Cl)n2)cc(OC)c1OC | Toxic | 
12 | CC(C)(CCn1cnc(-c2cccnc2)c1)NCC(=O)N1CCC[C@H]1C#N.CS(=O)(=O)O | Non-toxic | 
13 | COc1ccc(S(=O)(=O)N(c2ccc(F)cc2)C2CCN([C@@H]3COCC[C@@]3(O)c3ccccc3)CC2)cc1 | Non-toxic | 
14 | Cc1cc(C#Cc2cn(-c3ccc(F)cc3)c(C)n2)ccn1 | Non-toxic | 
15 | CN1CCN([C@@H]2CCN(C(=O)c3cc(C(F)(F)F)cc(C(F)(F)F)c3)C[C@@H]2c2ccccc2)CC1 | Toxic | 
16 | Cc1cc(-c2cc(-c3ccccc3C)c(C(=O)NCc3cc(C(F)(F)F)cc(C(F)(F)F)c3)cn2)ccn1 | Non-toxic | 
17 | O=C(c1cc(C(F)(F)F)cc(C(F)(F)F)c1)N1CC[C@@H](N2CCOCC2)[C@@H](c2ccc(Cl)cc2)C1 | Toxic | 
18 | CN(CC[C@H]1CC[C@H](CN2CCCCC2)CC1)C(=O)Oc1ccc(C(F)(F)F)cc1 | Toxic | 
19 | C[C@@H]1CNC[C@H]2Cc3ccc(Cl)nc3N21 | Non-toxic | Activity [4]: Toxic
20 | Cc1ccc2c(n1)N1[C@@H](CNC[C@H]1C)C2 | Non-toxic | 
21 | C[C@H](C(N)=O)N1CCc2cc(OCc3cccc(F)c3)ccc2C1 | Toxic | 
22 | NCc1c(N)nc(-c2ccccc2)nc1-c1ccc(Cl)cc1Cl | Toxic | 
23 | COc1cc2c(cc1OC)[C@@H]1C[C@H](N)[C@@H](N3C[C@@H](C)CC3=O)CN1CC2 | Non-toxic | 
24 | NCC[C@H](O)C(=O)N[C@@H]1C[C@H](N)[C@@H](O[C@H]2O[C@H](CN)[C@@H](O)[C@H](O)[C@H]2O)[C@H](O)[C@H]1O[C@H]1O[C@H](CO)[C@@H](O)[C@H](N)[C@H]1O [AMIKACIN] | Non-toxic | 
25 | CCCCc1oc2ccccc2c1C(=O)c1cc(I)c(OCCN(CC)CC)c(I)c1 [AMIODARONE] | Toxic | 
26 | O=C(N[C@H](CO)[C@H](O)c1ccc([N+](=O)[O-])cc1)C(Cl)Cl [CHLORAMPHENICOL] | Non-toxic | 
27 | CN1CCN(C(c2ccccc2)c2ccc(Cl)cc2)CC1 (centres undefined) [CHLORCYCLIZINE] | Toxic | 
28 | CCN(CC)CCCC(C)Nc1ccnc2cc(Cl)ccc12 (centres undefined) [CHLOROQUINE] | Toxic | 

Row | Compound | Activity [1] | other results
29 | CC(C)(N)Cc1ccc(Cl)cc1 [CHLORPHENTERMINE] | Toxic | 
30 | CN(C)CCCN1c2ccccc2Sc2ccc(Cl)cc21 [CHLORPROMAZINE] | Toxic | 
31 | CN(C)CCCC1(c2ccc(F)cc2)OCc2cc(C#N)ccc21 (centres undefined) [CITALOPRAM] | Toxic | 
32 | CN(C)CCCN1c2ccccc2CCc2ccc(Cl)cc21 [CLOMIPRAMINE] | Toxic | 
33 | CN1CCN(C2=Nc3cc(Cl)ccc3Nc3ccccc32)CC1 [CLOZAPINE] | Toxic | 
34 | CN1CCN(C(c2ccccc2)c2ccccc2)CC1 [CYCLIZINE] | Toxic | 
35 | CN1C(=O)CN=C(c2ccccc2)c2cc(Cl)ccc21 [DIAZEPAM] | Non-toxic | 
36 | CC[C@H]1OC(=O)[C@H](C)[C@@H](O[C@H]2C[C@@](C)(OC)[C@@H](O)[C@H](C)O2)[C@H](C)[C@@H](O[C@@H]2O[C@H](C)C[C@H](N(C)C)[C@H]2O)[C@](C)(O)C[C@@H](C)C(=O)[C@H](C)[C@@H](O)[C@]1(C)O [ERYTHROMYCIN] | Non-toxic | 
37 | O=C(CCCN1CCC(O)(c2ccc(Cl)cc2)CC1)c1ccc(F)cc1 [HALOPERIDOL] | Toxic | 
38 | OCCOCCN1CCN(C(c2ccccc2)c2ccc(Cl)cc2)CC1 (centres undefined) [HYDROXYZINE] | Toxic | 
39 | CN(C)CCCN1c2ccccc2CCc2ccccc21 [IMIPRAMINE] | Toxic | 
40 | CN(C)CCCn1c2c(c3ccccc31)CCCCCC2 [IPRINDOLE] | Toxic | 
41 | CNCCCC12CCC(c3ccccc31)c1ccccc12 [MAPROTILINE] | Toxic | 
42 | Cc1cccc(CN2CCN(C(c3ccccc3)c3ccc(Cl)cc3)CC2)c1 (centres undefined) [MECLIZINE] | Toxic | 
43 | C1CCC(C(CC2CCCCN2)C2CCCCC2)CC1 (centres undefined) [PERHEXILINE] | Toxic | 
44 | CCC1(c2ccccc2)C(=O)NC(=O)NC1=O [PHENOBARBITAL] | Non-toxic | 
45 | CC(=O)Nc1ccc(N2CCN(CCCN(C)C)CC2)cc1 [PIPERAMIDE] | Toxic | 
46 | CN(C)CCCN1c2ccccc2Sc2ccccc21 [PROMAZINE] | Toxic | 
47 | CC(C)NCC(O)COc1cccc2ccccc12 (centres undefined) [PROPRANOLOL] | Toxic | 
48 | CCN(CC)CCCC(C)Nc1c2ccc(Cl)cc2nc2ccc(OC)cc12 (centres undefined) [QUINACRINE] | Toxic | 
49 | CS(=O)(=O)O.C[C@H](NCc1ccc(OCc2cccc(F)c2)cc1)C(N)=O [SAFINAMIDE MESYLATE] | Toxic | 
50 | [H]/N=C(/N)N[C@H]1[C@H](O)[C@@H](O)[C@H](O[C@@H]2O[C@@H](C)[C@](O)(C=O)[C@H]2O[C@@H]2O[C@@H](CO)[C@H](O)[C@@H](O)[C@@H]2NC)[C@@H](N/C(N)=N\[H])[C@@H]1O [STREPTOMYCIN] | Non-toxic | 
51 | CC/C(=C(\c1ccccc1)c1ccc(OCCN(C)C)cc1)c1ccccc1 [TAMOXIFEN] | Toxic | 
52 | CCN(CC)CCOc1ccc2c(c1)C(=O)c1cc(OCCN(CC)CC)ccc1-2 [TILORONE] | Toxic | 
53 | CCCC[C@@H]1CC(=O)[C@]2(O)O[C@@H]3[C@@H](NC)[C@@H](O)[C@@H](NC)[C@H](O)[C@H]3O[C@@H]2O1 [TROSPECTOMYCIN] | Non-toxic | 
54 | CCCC(CCC)C(=O)O [VALPROIC ACID] | Non-toxic | 
55 | GENTAMICIN | Non-toxic | 
